Screening results deposited in PubChem BioAssay by several laboratories.
Only some compounds are listed: those with a hit (about 1.4% of all), similar ones and a draw of the others.
Tn6 DDE FP: disrupts Tn6 cyclic peptide binding to fibrin D-Dimer-E complex. AID 720509. Fibrin DD(E) TRITC-Tn6 fluorescence polarization displacement. inhibition, % at 8.3 µM. actives 0.21% (n = 370,000). P02675;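 active = inhibition above a per-campaign cutoff: mean of compounds within control limits plus 3 SD, cut at about 15% in these data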;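 also: 0% = median of all compound wells on the plate and 100% = blocking peptide control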
CAL PDZ FP-1: human CAL PDZ-peptide interaction inhibition; Q9HD26; purified CAL PDZ, TMR-peptide fluorescence polarization, 1 h; inhibition, % at 20 µM; actives 0.02% (n = 330,000); AID 504414;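 active = highest replicate inhibition of at least 40%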;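 also: plate controls were DMSO neutral control wells for no effect and unlabeled competitor peptide control wells for full effect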
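Material – purified CerCALP PDZ construct · Detection – FP readout, S and P plane fluorescence · Measure – percent inhibition from loss of millipolarization · Controls – unlabelled peptide for full inhibition, DMSO wells as neutral · Probe or stimulus – TMR-labelled reporter peptide T*-PRC34 bound in PDZ groove · Times – 1 h at RT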
CAL PDZ FP-2: inhibitors of human CAL PDZ peptide binding | inhibition, % at 24.9 µM | purified CAL PDZ, TMR-peptide fluorescence polarization, 1 h | actives 0.92% (n = 300,000) | Q9HD26;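 active = mean inhibition of at least 30% with at least half of replicates also reaching 30%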;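 also: 0% = DMSO neutral control and 100% = excess unlabeled competitor peptide PRC23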
DDE Tn7 FP inh: DD(E)-Tn7 binding inhibition, primary FP screen; inhibition, % at 8.3 µM; FP displacement of FITC-Tn7 peptide from fibrin DD(E); 0% = median of compound wells per plate; actives 0.13% (n = 370,000); P02675;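 active = inhibition above the mean of compounds falling within the control limits plus 3 SD of them, cut at about 14% in these data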;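 also: 0% = plate median of compound wells and 100% = 10 µM Aha-Tn7 peptide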
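Test system – human fibrin DD(E) · Times – 10 min preincubation, 3 h with tracer, room temperature · Detection – fluorescence polarization of the labelled Tn7 tracer · Measure – percent inhibition normalized to high-control wells · Benchmarks – high control wells with 10 µM unlabelled Aha-Tn7 peptide (full inhibition) · Repeats – singlicate testing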
Arrestin-AP2 inh: inhibitors of human beta-arrestin and AP2 interaction | FITC-arrestin peptide / GST-AP2 beads, flow cytometry; AP2 beta2 appendage carries R879A mutation | inhibition, % at 10 µM | actives 0.31% (n = 340,000) | AID 504490;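 active = inhibition above a set limit, near 3 SD of compounds lacking own fluorescence, cut at about 54% in these data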;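 also: plate controls were DMSO wells for no effect and 5 µM unlabelled arrestin peptide for full effect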
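System: GST-AP2 R879A glutathione beads. Medium: PBS with 0.05% Tween 20 and 0.1% BSA. Also added: FITC-arrestin peptide, 50 nM. Incubation: 12 min plus 1 h, RT. Measured by: high-throughput flow cytometry of beads, ex 488, em 535 nm. Evaluation: percent drop in bead-associated FITC signal.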
Arr AP2 CP1: human beta-arrestin and AP2 interaction inhibition, cherry pick | shares compounds with Arrestin-AP2 inh | GST-AP2 beads, FITC arrestin peptide binding, flow cytometry; GST-fused beta2-adaptin appendage, R879A mutant | inhibition, % at 10 µM | actives 2% (n = 1,300);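 active = inhibition above a set limit, roughly 3 SD of non-fluorescent compound noise, cut at about 38% in these data; inactive = inhibition at or below that limit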;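 also: loss of bead fluorescence from 50 nM FITC arrestin peptide bound to appendage; 0% = negative control wells and 100% = excess unlabelled arrestin peptide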
Target sequence (P63010 whole entry, looked up, the tested form may be a part, one chain of several): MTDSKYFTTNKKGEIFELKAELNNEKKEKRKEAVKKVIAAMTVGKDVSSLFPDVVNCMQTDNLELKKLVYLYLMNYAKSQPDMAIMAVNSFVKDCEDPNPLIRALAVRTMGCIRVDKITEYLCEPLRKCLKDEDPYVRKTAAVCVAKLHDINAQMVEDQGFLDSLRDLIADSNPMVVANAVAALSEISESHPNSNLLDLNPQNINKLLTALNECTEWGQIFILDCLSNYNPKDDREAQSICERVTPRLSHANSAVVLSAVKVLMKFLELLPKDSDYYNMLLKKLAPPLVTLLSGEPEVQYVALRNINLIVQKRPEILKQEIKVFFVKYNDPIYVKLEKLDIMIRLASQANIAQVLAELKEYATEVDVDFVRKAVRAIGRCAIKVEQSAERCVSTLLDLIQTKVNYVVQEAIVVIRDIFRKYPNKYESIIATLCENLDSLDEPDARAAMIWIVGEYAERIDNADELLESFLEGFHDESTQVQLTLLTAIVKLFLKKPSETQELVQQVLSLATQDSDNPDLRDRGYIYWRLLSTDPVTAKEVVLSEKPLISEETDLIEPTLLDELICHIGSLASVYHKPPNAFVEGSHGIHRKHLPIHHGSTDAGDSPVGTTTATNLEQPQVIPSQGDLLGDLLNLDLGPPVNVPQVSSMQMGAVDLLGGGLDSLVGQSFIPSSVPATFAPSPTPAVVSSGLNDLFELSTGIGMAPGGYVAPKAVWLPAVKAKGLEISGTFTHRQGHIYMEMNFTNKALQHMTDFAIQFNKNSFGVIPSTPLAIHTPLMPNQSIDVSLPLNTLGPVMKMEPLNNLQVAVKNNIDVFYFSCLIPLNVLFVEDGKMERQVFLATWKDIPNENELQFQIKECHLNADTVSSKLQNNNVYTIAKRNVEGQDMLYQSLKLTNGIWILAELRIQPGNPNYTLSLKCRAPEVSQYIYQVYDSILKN
GST-FITC bead: counter-screen for beta-arrestin AP2 inhibitors: GST-GSH bead binding. shares compounds with Arrestin-AP2 inh. GST-fluorescein binding to GSH beads, fluorescence. inhibition, % at 10 µM. actives 2% (n = 1,300). AID 588338;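 active = inhibition above 50%, about 3 SD of the inhibition seen with non-fluorescent compounds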;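 also: fluorescein maleimide labelled GST captured on 4 micron glutathione beads; higher means more loss of bead fluorescence from quenching or blocked binding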
Active calls of the source: *; . = no result shown.

SMILES	Tn6 DDE FP	CAL PDZ FP-1	CAL PDZ FP-2	DDE Tn7 FP inh	Arrestin-AP2 inh	Arr AP2 CP1	GST-FITC bead
CCc1ccc(NC(=O)Nc2cnccn2)cc1	5	-4	-3	-3	-2	6	0
CCN1/C(=C/c2ccc3cc(C)ccc3[n+]2C)Sc2ccc3sccc3c21	6	0	-2	-4	78*	68*	43
O=C(CCNC(=O)c1ccc([N+](=O)[O-])cc1)NCCC1=CCCCC1	-7	-2	1	1	-1	.	.
CCOc1ncccc1C(=O)Nc1cc(S(=O)(=O)N2CCCCC2)ccc1C	1	0	-6	3	4	7	6
COc1ccc(C)cc1N(C(=O)c1snc(C(N)=O)c1N)C(C(=O)NC1CCCCC1)c1ccc(C)o1 (stereo not given)	0	-2	-11	-4	72*	2	-2
COC(=O)c1cc(-c2ccc(Oc3ccccc3)cc2)c(=O)n2c1CCC2	-12	.	.	4	.	.	.
CC(C)CNS(=O)(=O)c1cc2c3c(c1)CCC(=O)N3CCC2	3	-2	6	-10	-1	.	.
Oc1cc2c(cc1C(c1ccc(Br)cc1)N1CCCC1)OCO2 (stereo not given)	6	0	4	1	60*	11	18
COc1ccc(C(C[N+](=O)[O-])c2c(-c3ccccc3)cc3ccccn23)cc1OC (stereo not given)	-6	1	-1	-8	18	.	.
COc1ccc(-c2cc(C(F)F)n3ncc(C(=O)Nc4cc(C)on4)c3n2)cc1	-4	-2	2	-6	104*	-6	22
CCOC(=O)C1=C(COC(=O)CCOc2cc(C)ccc2C)NC(=O)NC1C (stereo not given)	-2	0	6	2	-6	-3	-9
O=C(Nc1nnc(C2=COCCO2)o1)C1CCCCC1	-3	-1	3	7	59*	4	1
CCOc1ncccc1C(=O)Nc1ccc(OC)c(S(=O)(=O)N2CCOCC2)c1	-2	2	-1	-1	0	1	3
COc1cc(COCC(O)CN2CCOCC2)cc(OC)c1OC (stereo not given)	5	0	56*	-4	-5	.	.
CCOC(=O)c1ccc(N=c2sc(C(=O)OC)cc(=O)n2C2CC2)cc1	-3	1	-2	1	106*	1	89*
O=C(CNS(=O)(=O)c1cccc2ccccc12)N1CCN(c2ncccn2)CC1	4	.	.	3	.	.	.
COCCNC(=O)Cn1nc(-c2ccccc2)c2ccccc2c1=O	6	0	-6	-9	-4	.	.
CC(C)C[C@H]1COc2cc(F)ccc2S(=O)(=O)N1C	4	.	.	8	.	.	.
NC1=NCC(O)=C1c1nc2ccccc2[nH]1	-2	0	3	2	66*	-9	4
O=[N+]([O-])c1ccc(Cc2ccc([N+](=O)[O-])cc2)cc1	3	-1	-3	-3	22	.	.
O=C(COC(=O)c1ccc(F)cc1F)c1ccc[nH]1	10	-2	-2	6	72*	-4	2
COc1ccc(-n2c(SCC(=O)O)nc3sc4c(c3c2=O)CCCC4)cc1	-8	-2	7	-7	59*	-4	0
O=C(Cn1ccnc1)c1ccc(Cl)cc1	5	0	-3	4	55*	-18	0
CC(C)Cn1c(N)c(C(=O)COC(=O)c2cnccn2)c(=O)n(C)c1=O	-3	-3	-1	-8	40	.	.
CC(C)Cn1c(N)c(C(=O)COC(=O)c2ccc(O)cc2)c(=O)n(C)c1=O	3	0	-9	7	-8	-8	-12
SMILES	Tn6 DDE FP	CAL PDZ FP-1	CAL PDZ FP-2	DDE Tn7 FP inh	Arrestin-AP2 inh	Arr AP2 CP1	GST-FITC bead
CCCn1c(=O)c(C(=O)NCCc2ccc(OC)cc2)c(O)c2ccccc21	7	-2	7	-1	55*	0	-10
N#Cc1cccc(C(c2nnnn2C2CCCC2)N2CCC(Cc3ccccc3)CC2)c1 (stereo not given)	0	-2	0	5	69*	-12	0
Cc1ccccc1CCNC(=O)C1CCC(=O)N(CCc2cccc(F)c2)C1 (stereo not given)	4	-1	.	4	8	-9	-4
CC(NC(=O)C(=O)N/N=C\c1ccc([N+](=O)[O-])cc1)c1ccccc1 (stereo not given)	2	0	40*	-3	-15	.	.
COC(=O)C[C@H]1CC[C@H]2[C@H](COc3ccc(NC(=O)c4cccs4)cc3C(=O)N2C)O1	8	.	.	-9	.	.	.
Cc1ccccc1CNC(=O)C1CCC(=O)N(Cc2cccc(F)c2)C1 (stereo not given)	0	-3	-2	10	4	-1	-2
O=C(c1ccc(Cl)cc1)N1CCC(N2CCC(C(=O)N3CCOCC3)CC2)CC1	2	-2	-3	-5	-6	.	.
O=C(Nc1ccc(F)cc1)c1cnccn1	-9	.	.	3	.	.	.
O=C1c2ccccc2NC(c2cnc3ccccc3n2)N1O (stereo not given)	0	-1	-1	-4	94*	-2	-14
O=C(Cn1ccc2ccccc2c1=O)Nc1ccc2c(c1)OCO2	2	-4	0	-1	4	.	.
COC(=O)c1ccccc1N/C=C1\CCc2c(c(C)nn2-c2ccccn2)C1=O	-5	0	1	1	56*	55*	15
O=C1C2C3C=CC(C3)C2C(=O)N1c1cccc2cccnc12 (stereo not given)	-3	-2	3	-4	-2	.	.
COc1ccc(NC(=O)c2ccc3nc[nH]c3c2)cc1	0	0	3	-11	60*	14	1
COCC(=O)Nc1nc2ccc(C)cc2s1	9	0	-4	4	-7	.	.
CCc1ncc(CN2CCCC(C(=O)Nc3cccc(-c4ccc(F)cc4)c3)C2)cn1 (stereo not given)	-4	-3	-6	1	39	.	.
COC(=O)[C@]12C[C@H](CC(=O)N3CCOCC3)C(=O)N(CCC3=CCCCC3)C1=C[C@H](C(C)C)O[C@@H]2C1CC1	10	.	.	1	.	.	.
Cc1sc2ncnc(NCc3ccco3)c2c1C	3	-2	-3	-6	85*	-6	-1
O=C(CCCCl)Nc1nc(-c2ccc3c(c2)OCCO3)cs1	-6	-2	7	-4	-4	.	.
